Tests used:
Renin [1] = target: T1, Renin (Homo sapiens, UniProt P00797); test: Inhibitory concentration against human renin
T1 sequence (P00797 whole entry): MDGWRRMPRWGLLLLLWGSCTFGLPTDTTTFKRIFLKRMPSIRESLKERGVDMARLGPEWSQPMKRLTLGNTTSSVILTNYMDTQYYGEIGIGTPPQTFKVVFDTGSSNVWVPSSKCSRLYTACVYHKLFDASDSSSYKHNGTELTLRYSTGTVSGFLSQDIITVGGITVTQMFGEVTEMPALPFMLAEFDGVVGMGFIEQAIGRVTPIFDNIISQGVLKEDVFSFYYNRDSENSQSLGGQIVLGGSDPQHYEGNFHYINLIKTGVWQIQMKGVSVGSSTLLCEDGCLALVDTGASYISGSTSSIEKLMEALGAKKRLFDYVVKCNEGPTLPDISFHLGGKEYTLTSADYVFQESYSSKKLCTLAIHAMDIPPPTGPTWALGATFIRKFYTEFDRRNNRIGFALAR

Renin [2] = target: T1, Renin; test: Inhibitory concentration was measured against plasma renin from human; format: cell-free
Method in brief: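 Human plasma containing EDTA-2Na (14 mM) and neomycin sulfate (0.3%) was mixed with 0.5 M phosphate buffer pH 7.0, Phe-Ala-Pro and inhibitor in DMSO. Incubation ran 60 min at 37 °C, then angiotensin I generated was quantified by radioimmunoassay. IC50 refers to inhibition of plasma renin activity.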

Renin [3] = target: T2, Renin (Rattus norvegicus, UniProt P08424); test: Inhibitory concentration was measured against plasma renin from rat
T2 sequence (P08424 whole entry): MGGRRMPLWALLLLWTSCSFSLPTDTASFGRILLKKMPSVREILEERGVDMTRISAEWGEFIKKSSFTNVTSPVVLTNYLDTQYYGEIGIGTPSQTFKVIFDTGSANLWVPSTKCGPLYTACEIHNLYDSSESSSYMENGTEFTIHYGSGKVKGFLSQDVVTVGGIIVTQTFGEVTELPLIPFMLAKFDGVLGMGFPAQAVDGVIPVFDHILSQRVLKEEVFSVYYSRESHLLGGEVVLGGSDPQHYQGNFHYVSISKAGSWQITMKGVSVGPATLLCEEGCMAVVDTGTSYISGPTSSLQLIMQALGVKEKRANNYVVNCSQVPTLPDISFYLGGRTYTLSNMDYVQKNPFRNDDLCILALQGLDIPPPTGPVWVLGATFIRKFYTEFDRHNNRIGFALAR

Renin (Canis familiaris) = test: Inhibitory concentration was measured against plasma renin from dog

SMILES	IC50 (Renin [1]) [µM]	IC50 (Renin [2]) [µM]	IC50 (Renin [3]) [µM]	IC50 (Renin (Canis familiaris)) [µM]
COC(=O)[C@H](O)C(CC(C)C)NC(=O)C(Cc1cnc[nH]1)NC(=O)C(CC(=O)NCCc1ccccc1)Cc1cccc2ccccc12 (single isomer, unassigned; (+))	0.031	0.077		
COC(=O)C(O)C(CC(C)C)NC(=O)C(Cc1c[nH]cn1)NC(=O)C(CC(=O)N(C)C)Cc1cccc2ccccc12 (stereo not given)	0.078	0.025	> 100	0.64
COC(=O)[C@@H](O)C(CC(C)C)NC(=O)C(Cc1c[nH]cn1)NC(=O)C(CC(=O)NCCc1ccccc1)Cc1cccc2ccccc12 (single isomer, unassigned; (+))	1.3			
COC(=O)C(O)C(CC(C)C)NC(=O)C(Cc1c[nH]cn1)NC(=O)C(CC(=O)NCCc1ccccc1)Cc1cccc2ccccc12 (stereo in doubt)	0.078	0.09	> 100	2.1
COC(=O)C(O)C(CC(C)C)NC(=O)C(Cc1c[nH]cn1)NC(=O)C(CC(=O)NCCc1ccccc1)Cc1cccc2ccccc12 (stereo in doubt; 12)	> 100			
CC(C)CC(NC(=O)C(Cc1cnc[nH]1)NC(=O)C(CC(=O)N1CCOCC1)Cc1cccc2ccccc12)C(O)CC(=O)OC(C)C (stereo not given)	0.18	0.066	> 100	0.35
CC(C)CC(NC(=O)C(Cc1c[nH]cn1)NC(=O)C(CC(=O)N1CCOCC1)Cc1cccc2ccccc12)C(O)C(=O)NC(C)C (stereo not given)	0.13	0.13	4.4	1.1

— ChEMBL document CHEMBL1124071, “New human renin inhibitors containing an unnatural amino acid, norstatine” (J Med Chem, 1988)
